Activity calls are given as the source filed them. The calls are words filed in the database; no cut-off is given here.
Key:
ACHN [1] = assay: Sensitization of TRAIL-induced apoptosis in human ACHN cells assessed as reduction in cell viability preincubated for 2 hrs followed by addition of TRAIL measured after 18 hrs by MTS assay; type: functional, cell-based
Procedure, shortened: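 ACHN cells were seeded at 5000/well and rested overnight at 37 °C, in RPMI with 5% FCS, glutamine, NEAA, pyruvate, HEPES and 2-mercaptoethanol. Compound pretreatment ran 2 h, then TRAIL was added to 50 ng/mL for 18 h at 37 °C. Viability was read by MTS (2 h, A490). IC50 values (cell number reduced 50%) came from dose-response curves; triplicates, at least 3 independent experiments, ± SD.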

[2] = Glutathione reactivity in DMSO assessed as formation of MIchael adduct with GSH at pH 7.4 after 24 hrs in presence of NAC by HPLC method
Procedure, shortened: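 Withanolide (2.12 μM in DMSO, 0.5 mL) mixed with equal volume of 4.24 μM GSH or NAC solution at pH 7.4, 37 °C. Aliquots taken at 0, 0.5, 2, 4, 8, 24 h, stored −80 °C; unreacted withanolide quantified by C18 HPLC (H2O with 40 mM NH4OAc–MeOH gradient, UV 230 nm) using peak area.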

ACHN [3] = assay: Cytotoxicity in human ACHN cells assessed as reduce cell number after 48 hrs by MTS assay; type: cell-based
Procedure, shortened: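 ACHN cells exposed to compound for 48 h at 37 °C; viable cell number by MTS read-out. Triplicate determinations; IC50 (concentration reducing cell number by 50%) from 3 independent experiments, ± SD.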

ACHN [4] = assay: Reduction cFLIP level in human ACHN cells at 500 nM after 18 hrs by Western blot analysis; type: functional, cell-based
Procedure, shortened: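 ACHN cells (RPMI, 5% FBS) plated 1.5×10^6/well, grown overnight at 37 °C, then exposed to compound at 500 nM for 18 h. Lysed in RIPA with protease/phosphatase inhibitors and zVAD-FMK; 20 μg protein per lane immunoblotted with anti-FLIP (7F10); GAPDH as loading control.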

SMILES | IC50 (ACHN [1]) [nM] | further results
CC(=O)OC[C@]12CC[C@H]3[C@@H](C[C@H]4O[C@]45CC=CC(=O)[C@]35C)[C@]1(O)CC[C@@]2(O)[C@@](C)(O)[C@H]1C[C@]2(C)O[C@]2(C)C(=O)O1 | 1250 | –
CC(=O)O[C@@H]1C=CC(=O)[C@]2(C)[C@H]3CC[C@]4(C)[C@](O)([C@@](C)(O)[C@H]5CC(C)=C(C)C(=O)O5)CC[C@@]4(O)[C@@H]3C[C@H]3O[C@]132 | 90 | Activity [2]: Active; Activity (ACHN [3]): Toxic
CC(=O)OCC1=C(C)C(=O)O[C@@H]([C@](C)(O)[C@]2(O)C[C@H](OC(C)=O)[C@@]3(O)[C@@H]4CC=C5CC=CC(=O)[C@]5(C)[C@H]4CC[C@@]32COC(C)=O)C1 | > 4000 | –
CC1=C(C)C(=O)O[C@@H]([C@](C)(O)[C@]2(O)CC[C@@]3(O)[C@@H]4CC=C5[C@H](O)C=CC(=O)[C@]5(C)[C@H]4CC[C@]23C)C1 | 284 | –
CC(=O)OC[C@]12CC[C@H]3[C@@H](CC=C4CC=CC(=O)[C@@]43C)[C@]1(O)[C@@H](OC(C)=O)C[C@@]2(O)[C@@](C)(O)[C@H]1CC(C)=C(C)C(=O)O1 | > 4000 | –
CC(=O)OC[C@]12CC[C@H]3[C@@H](C[C@H]4O[C@]45C[C@@H](N=[N+]=[N-])CC(=O)[C@]35C)[C@]1(O)CC[C@@]2(O)[C@@](C)(O)[C@H]1CC(C)=C(C)C(=O)O1 | 251 | –
CC(=O)OC[C@]12CC[C@H]3[C@@H](C[C@H]4O[C@]45C[C@@H](n4ccnc4)CC(=O)[C@]35C)[C@]1(O)CC[C@@]2(O)[C@@](C)(O)[C@H]1CC(C)=C(C)C(=O)O1 | 164 | –
CC(=O)OC[C@]12CC[C@H]3[C@@H](C[C@H]4O[C@]45CCCC(=O)[C@]35C)[C@]1(O)CC[C@@]2(O)[C@@](C)(O)[C@H]1CC(C)=C(C)C(=O)O1 | > 4000 | –
CC1=C(C)C(=O)O[C@@H]([C@](C)(O)[C@]2(O)CC[C@@]3(O)[C@@H]4C[C@H]5O[C@]56C(=O)C=CC(=O)[C@]6(C)[C@H]4CC[C@]23C)C1 | > 4000 | –
CO[C@H]1CC(=O)[C@]2(C)[C@H]3CC[C@]4(COC(C)=O)[C@](O)([C@@](C)(O)[C@H]5CC(C)=C(C)C(=O)O5)CC[C@@]4(O)[C@@H]3C[C@H]3O[C@]32C1 | > 4000 | –
CC(=O)OC[C@]12CC[C@H]3[C@@H](CC=C4CC=CC(=O)[C@@]43C)[C@]1(O)CC[C@@]2(O)[C@@](C)(O)[C@H]1CC(C)=C(C)C(=O)O1 | 564 | –
CC(=O)OC[C@]12CC[C@H]3[C@@H](C[C@H]4O[C@]45CC=CC(=O)[C@]35C)[C@]1(O)[C@@H](OC(C)=O)C[C@@]2(O)[C@@](C)(O)[C@H]1CC(C)=C(C)C(=O)O1 | > 4000 | –
CC(=O)OC[C@]12CC[C@H]3[C@@H](CC=C4CC=CC(=O)[C@@]43C)[C@]1(O)[C@@H](OC(C)=O)C[C@@]2(O)[C@@](C)(O)[C@H]1CC(C)=C(CO)C(=O)O1 | > 4000 | –
CC(=O)O[C@H]1C=CC(=O)[C@]2(C)[C@H]3CC[C@]4(C)[C@](O)([C@@](C)(O)[C@H]5CC(C)=C(C)C(=O)O5)CC[C@@]4(O)[C@@H]3C[C@H]3O[C@]132 | 76 | Activity [2]: Active; Activity (ACHN [4]): Active; Activity (ACHN [3]): Toxic
CC(=O)OC[C@]12CC[C@H]3[C@@H](C[C@@H]4O[C@@]45CC=CC(=O)[C@]35C)[C@]1(O)[C@@H](O)C[C@@]2(O)[C@@](C)(O)[C@H]1CC(C)=C(C)C(=O)O1 | 1650 | –
CC(=O)OC[C@]12CC[C@H]3[C@@H](CC=C4CC=CC(=O)[C@@]43C)[C@]1(O)[C@@H](OC(C)=O)C[C@@]2(O)[C@@](C)(O)[C@H]1CC(CO[C@@H]2O[C@H](CO)[C@@H](O)[C@H](O)[C@H]2O)=C(C)C(=O)O1 | > 4000 | –

SMILES | IC50 (ACHN [1]) [nM] | further results
CC(=O)OC[C@]12CC[C@H]3[C@@H](CC=C4CC=CC(=O)[C@@]43C)[C@]1(O)[C@@H](OC(C)=O)C[C@@]2(O)[C@@](C)(O)[C@H]1CC(CO)=C(C)C(=O)O1 | > 4000 | –
CC1=C(C)C(=O)O[C@@H]([C@](C)(O)[C@]2(O)CC[C@@]3(O)[C@@H]4C[C@H]5O[C@]56CC=CC(=O)[C@]6(C)[C@H]4CC[C@]23CO)C1 | 1950 | –
CC1=C(C)C(=O)O[C@@H]([C@](C)(O)[C@]2(O)CC[C@@]3(O)[C@@H]4C[C@H]5O[C@]56[C@@H](O)C=CC(=O)[C@]6(C)[C@H]4CC[C@]23C)C1 | 563 | Activity [2]: Active; Activity (ACHN [3]): Toxic
CC(=O)OC[C@]12CC[C@H]3[C@@H](CC=C4CC=CC(=O)[C@@]43C)[C@]1(O)[C@@H](O)C[C@@]2(O)[C@@](C)(O)[C@H]1CC(C)=C(C)C(=O)O1 | > 4000 | –
CC(=O)OC[C@]12CC[C@H]3[C@@H](C[C@@H]4O[C@@]45CC=CC(=O)[C@]35C)[C@]1(O)CC[C@@]2(O)[C@@](C)(O)[C@H]1CC(C)=C(C)C(=O)O1 | > 4000 | Activity [2]: inactive
CC1=C(C)C(=O)O[C@@H]([C@](C)(O)[C@]2(O)CC[C@@]3(O)[C@@H]4C[C@H]5O[C@]56[C@@H](O)[C@@H](N=[N+]=[N-])CC(=O)[C@]6(C)[C@H]4CC[C@]23C)C1 | 1800 | –
CC(=O)OC[C@]12CC[C@H]3[C@@H](CC=C4C[C@@H](OS(=O)(=O)O)CC(=O)[C@@]43C)[C@]1(O)CC[C@@]2(O)[C@@](C)(O)[C@H]1CC(C)=C(C)C(=O)O1 | > 4000 | –
CC(=O)OC[C@]12CC[C@H]3[C@@H](C[C@@H]4O[C@@]45CC=CC(=O)[C@]35C)[C@]1(O)[C@@H](OC(C)=O)C[C@@]2(O)[C@@](C)(O)[C@H]1CC(C)=C(C)C(=O)O1 | > 4000 | –
CC(=O)OC[C@]12CC[C@H]3[C@@H](C[C@H]4O[C@]45CC=CC(=O)[C@]35C)[C@]1(O)[C@@H](O)C[C@@]2(O)[C@@](C)(O)[C@H]1CC(C)=C(C)C(=O)O1 | > 4000 | –
CC1=C(C)C(=O)O[C@@H]([C@](C)(O)[C@]2(O)CC[C@@]3(O)[C@@H]4C[C@H]5O[C@]56CCCC(=O)[C@]6(C)[C@H]4CC[C@]23CO)C1 | > 4000 | –
CC(=O)OC[C@]12CC[C@H]3[C@@H](CC=C4CC=CC(=O)[C@@]43C)[C@]1(O)[C@@H](OC(C)=O)C[C@@]2(O)[C@@](C)(O)[C@H]1CC(C)=C(CO[C@@H]2O[C@H](CO)[C@@H](O)[C@H](O)[C@H]2O)C(=O)O1 | > 4000 | –
CC(=O)OC[C@]12CC[C@H]3[C@@H](CC=C4C[C@@H](OS(=O)(=O)O)CC(=O)[C@@]43C)[C@]1(O)[C@@H](OC(C)=O)C[C@@]2(O)[C@@](C)(O)[C@H]1CC(C)=C(C)C(=O)O1 | > 4000 | –
CC1=C(C)C(=O)O[C@@H]([C@](C)(O)[C@]2(O)CC[C@@]3(O)[C@@H]4C[C@H]5O[C@]56[C@@H](OC(=O)n5ccnc5)C=CC(=O)[C@]6(C)[C@H]4CC[C@]23C)C1 | 233 | –
COC(=O)O[C@H]1C=CC(=O)[C@]2(C)[C@H]3CC[C@]4(C)[C@](O)([C@@](C)(O)[C@H]5CC(C)=C(C)C(=O)O5)CC[C@@]4(O)[C@@H]3C[C@H]3O[C@]132 | 111 | Activity [2]: Active; Activity (ACHN [4]): Active; Activity (ACHN [3]): Toxic
CC1=C(C)C(=O)O[C@@H]([C@](C)(O)[C@]2(O)CC[C@@]3(O)[C@@H]4CC=C5C(=O)C=CC(=O)[C@]5(C)[C@H]4CC[C@]23C)C1 | 168 | –

Reference: ChEMBL document CHEMBL4007460, “17β-Hydroxywithanolides as Sensitizers of Renal Carcinoma Cells to Tumor Necrosis Factor-α Related Apoptosis Inducing Ligand (TRAIL) Mediated Apoptosis: Structure-Activity Relationships” (J Med Chem, 2017)
